# From PubChem BioAssay
# Shown are actives, neighbours in structure and some others; about 4.9% of the full set was active somewhere.
# APP 5'UTR act: activates APP 5'UTR luciferase reporter; SH-SY5Y APP 5'UTR luciferase reporter, luminescence; zero percent = DMSO vehicle wells; activation, % at 2 µM; hit rate 1% among 190,000; AID 1276;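 active = activation above a set limit, based on mean plus 3 SD of controls, cut at about 140% in these data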
# STAT1 activator: STAT1 signaling activation. hit rate 2.6% among 200,000. NIH 3T3 STAT1-luciferase reporter, IFN-gamma, luminescence; 100% = IFN-gamma alone, no compound. activation (% of control), % at 5.5 µM;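 active = activation above the screen-wide mean activation plus 3 SD, cut at about 130% in these data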;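 note: raw ratio to IFN-gamma control signal so 100% means no change and 0% no light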
# STAT3 activator: increases IL-6 driven STAT3 reporter signal. activation (% of control), % at 5.6 µM. hit rate 0.91% among 190,000. U3A cells, IL-6 STAT3-luciferase reporter, luminescence; 100% = signal with IL-6 EC80 alone;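 active = activation above the screen-wide mean of compound activation plus 3 SD, cut at about 130% in these data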;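 note: 0% = background luminescence of wells with medium and substrate only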
#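 System – human U3A cells carrying STAT3-luciferase construct · Probe or stimulus – Interleukin-6, 33 ng/mL · Schedule – compound 1 h, then IL-6 6 h at 37 °C · Signal – luminescence from STAT3-driven luciferase reporter · Evaluation – percent of IL-6-only median luminescence · Benchmarks – IL-6-only high control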
# STAT1 blocker: STAT1 signaling inhibition | NIH 3T3 STAT1-luciferase reporter, IFN-gamma, luminescence | inhibition, % at 5.5 µM | hit rate 0.35% among 200,000 | AID 920;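 active = inhibition above a set limit, the mean inhibition across all tested compounds plus 3 SD, cut at about 34% in these data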;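 note: 0% = IFN-gamma with DMSO and 100% = IFN-gamma with 300 µM nifuroxazide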
# STAT3 inh: reduces IL-6 driven STAT3 reporter signal | U3A cells, IL-6 STAT3-luciferase reporter, luminescence; host cell line lacks STAT1 | inhibition, % at 5.5 µM | hit rate 0.89% among 190,000;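 active = inhibition above the mean inhibition across all screened compounds plus 3 SD, cut at about 44% in these data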;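 note: 0% = DMSO only wells and 100% = 100 µM nifuroxazide control wells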
# NF-kB neuron act: compounds increasing NF-kB expression in human neuronal cells; fold change at 12.5 µM; hit rate 1.6% among 190,000; NF-kB reporter expression; hits give high values; in the data active = fold change above about 3.3
# The depositor's hits bear a star; nt = not tested or not shown.
SMILES,APP 5'UTR act,STAT1 activator,STAT3 activator,STAT1 blocker,STAT3 inh,NF-kB neuron act
CCOC(=O)C1=C(C)N=C2SC=C(C)N2C1c1ccc(OC)cc1 (configuration not stated),-5,106,92,-9,13,0.81
CC1CCN(c2ccc(C(=O)O)cc2NS(=O)(=O)c2ccc(Br)cc2)CC1,-5,92,103,9,0,1.6
O=C(COc1ccccc1)Nc1ccc(Cl)cc1Cl,114,134*,93,-39,11,3.5*
CC(/C=N/NC(=O)Cn1nccc1C)=C\c1ccc(C(C)C)cc1,11,129*,109,-33,-8,1.1
CCN(CC)S(=O)(=O)c1cccc(C(=O)N/N=C/c2ccccn2)c1,1,105,101,-5,0,1.1
COc1ccc(NC(=O)/C=C/c2ccccc2)cn1,85,141*,93,-46,4,2.9
O=C(Nc1ccc2c(c1)OCCO2)NC12CC3CC(CC(C3)C1)C2,90,142*,112,-46,-14,1.7
C(=N\Nc1nc(-c2ccccc2)cs1)/c1ccco1,156*,147*,95,-51,4,5.2*
Cn1cccc1CNC(=O)Nc1ccc(Cl)c(Cl)c1,nt,135*,114,-38,-10,1.1
CN(C)c1ccc(/C=N/NC(=O)c2sccc2-n2cccc2)cc1,10,130*,101,-34,1,1.2
C/C(=N\Nc1cccc([N+](=O)[O-])c1)c1ccccc1O,42,135*,109,-38,-3,1.8
CC1CN(S(=O)(=O)c2cccc(C(=O)Nc3ccc(S(=O)(=O)Nc4ncccn4)cc3)c2)CC(C)O1 (configuration not stated),13,101,97,-2,6,1.1
Cc1ccc(O)c(-c2cc(C(=O)Nc3ccc(S(=O)(=O)Nc4nc(C)cc(C)n4)cc3)[nH]n2)c1,14,106,91,-7,13,1.1
COc1cc(C2Nc3ccccc3C(=O)N2c2ccc3c(c2)OCCO3)ccc1OCC(C)C (configuration not stated),107,132*,96,-35,5,1.1
CC(C)c1ccc(NC(=S)NC2CCCCCC2)cc1,40,140*,114,-47,-16,1.1
Cc1ccnc(NC(=O)CCCOc2cc(=O)n(C)c3ccccc23)c1,13,113,69,-15,38,7.6*
O=c1cc(NC2CCCCC2)c2ccccc2o1,-7,104,98,-4,6,0.96
O=C(CN1C(=O)NC2(CCCCC2)C1=O)Nc1ccc2c(c1)CCC2,-12,118,134*,-22,-34,1.1
O=C1CCNc2cc3ccccc3cc21,-5,100,137*,-1,-40,0.71
COc1cc(NC(=O)COc2ccccc2[N+](=O)[O-])ccc1NC(=O)c1cccs1,-6,141*,83,-44,24,1.2
COc1cc(/C=N/NC(=O)c2cccnc2)ccc1OCC(=O)Nc1ccccc1Cl,-1,136*,104,-39,-3,0.87
CCC(=O)NC(=S)Nc1ccc(-c2nc3ccccc3s2)cc1,62,142*,78,-47,32,2
NN(CCO)C(=S)Nc1ccc(Cl)cc1,10,104,107,-5,-9,1
O=C(Nc1nc2ccccc2[nH]1)C1CC1,10,124,104,-27,3,0.94
C[C@]1(C(=O)NCc2cc(F)cc(C(F)(F)F)c2)C=C[C@@H](Cc2ccccc2)N1C(=O)c1ccccc1,6,104,101,-4,-4,0.89
SMILES,APP 5'UTR act,STAT1 activator,STAT3 activator,STAT1 blocker,STAT3 inh,NF-kB neuron act
CC(C)OC(=O)CSc1nnnn1-c1ccc2c(c1)OCCO2,20,129*,100,-31,0,2.1
CN(C)CCCN=c1cc(-c2ccccc2)oc2ccc(Cl)cc12,129,148*,104,-54,-1,1.5
Cc1cc(/C=C2/C(=O)NN(c3ccccc3)C2=O)c(C)n1-c1cccc(O)c1,181*,114,76,-16,24,0.92
COc1cc(/C=C(\C#N)c2ccccn2)ccc1OCc1ccccc1,-7,89,93,13,12,1.4
CCC(C)NC(=O)COC(=O)c1oc2ccccc2c1CSc1ccc(Cl)cc1 (configuration not stated),0,101,95,-1,10,1
O=C(NCC1CCCO1)C1CC(c2ccccc2Cl)=NO1 (configuration not stated),0,101,100,-2,0,1.5
COC(=O)c1sccc1NC(=O)c1ccc(OC)cc1,-6,101,116,-1,-19,1.3
O=C(CNC(=O)c1ccccc1Br)N/N=C/c1ccc(O)cc1,3,102,105,-3,1,1.1
S=C(Nc1ccc2nsnc2c1)N1CCCCC1,65,132*,97,-36,2,2.6
CCOC(=O)Cn1cnc2c(cnn2-c2ccc(Cl)cc2)c1=O,-5,106,95,-6,9,1.6
CC(C)C(NC(N)=O)C(=O)NC1CCCCC1 (configuration not stated),-5,102,100,-4,4,1.1
Cc1c(C(=O)c2ccc([N+](=O)[O-])cc2)c(=O)n(C)c(=O)n1C,4,102,109,-2,0,1.3
COc1cc(C2NC(=O)NC(c3ccccc3)=C2C(C)=O)c(Cl)cc1OCC(=O)O (configuration not stated),199*,97,104,2,-3,1.4
Cc1cc(NC(=O)c2ccc(N3CCCC3)c([N+](=O)[O-])c2)no1,5,105,91,-6,15,1
Oc1ccc(-c2nc(-c3ccc(O)c(O)c3)cs2)cc1,-94,95,115,6,-11,3.8*
Cc1ccc(C(=O)Nc2nc3ccc(S(C)(=O)=O)cc3s2)o1,103,121,93,-22,11,2.1
Cc1c(Cl)ccc2c(C(=O)NCCN3CCCCC3)cc(-c3ccccn3)nc12,13,116,134*,-20,-42,0.98
CN(C)S(=O)(=O)c1ccc(C(=O)NCc2nnc(SCC(=O)Nc3ccc(F)cc3)n2-c2ccc(F)cc2)cc1,-11,101,95,-1,9,0.97
Cc1ccc2oc(-c3ccccc3)nc2c1,39,134*,91,-49,11,2.5
Cn1c(N/N=C/c2c[nH]c3ccccc23)nc2ccccc21,81,120,123,-22,-24,2.2
N/C(=N\OC(=O)Cc1cccs1)c1ccccc1,24,137*,104,-41,2,2.3
CC(C)Oc1ccc(C(=O)Nc2ccc(C(F)(F)F)n(C)c2=O)cc1,7,100,88,0,11,1.6
CC(C)Sc1nnc(Nc2ccccc2)s1,71,138*,99,-42,11,1.1
Clc1ccccc1/C=N/NC1=Nc2cccc3cccc1c23,171*,180*,159*,-90,-67,0.67
CC(NC(=O)c1ccccc1)c1ccc(Br)cc1 (configuration not stated),-1,89,94,11,18,0.99
COc1ccc(NC(=O)Cc2ccc(Cl)c(Cl)c2)cn1,9,106,100,-8,8,1.1
CCc1nc(C)cn1S(=O)(=O)c1cc(C)c(OC)cc1C,8,93,92,7,18,1
